Experimental data from ChEMBL document CHEMBL4138139, “Discovery of VU6005649, a CNS Penetrant mGlu7/8 Receptor PAM Derived from a Series of Pyrazolo[1,5-a]pyrimidines” (ACS Med Chem Lett, 2017).
Activity calls are given as the source filed them.

Legend:
[1] = biological target: Interleukin-1 receptor type 1 (Mus musculus) (UniProt P13504); test: Inhibition of mouse IL-1 receptor at 10 uM relative to control
Method in brief: (§1)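 Single-concentration screen at 10 μM within a commercial lead-profiling panel of 68 GPCRs, ion channels and transporters. Activity read as percent inhibition of specific radioligand binding to each target.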

[2] = biological target: Neuropeptide Y receptor type 2 (Homo sapiens) (UniProt P49146); test: Displacement of [125I] Peptide YY from Y2 receptor in human KAN-TS cell membrane at 10 uM after 120 mins by scintillation counting method relative to control; type: cell membranes
Chain of Neuropeptide Y receptor type 2 (Homo sapiens) (P49146 whole entry): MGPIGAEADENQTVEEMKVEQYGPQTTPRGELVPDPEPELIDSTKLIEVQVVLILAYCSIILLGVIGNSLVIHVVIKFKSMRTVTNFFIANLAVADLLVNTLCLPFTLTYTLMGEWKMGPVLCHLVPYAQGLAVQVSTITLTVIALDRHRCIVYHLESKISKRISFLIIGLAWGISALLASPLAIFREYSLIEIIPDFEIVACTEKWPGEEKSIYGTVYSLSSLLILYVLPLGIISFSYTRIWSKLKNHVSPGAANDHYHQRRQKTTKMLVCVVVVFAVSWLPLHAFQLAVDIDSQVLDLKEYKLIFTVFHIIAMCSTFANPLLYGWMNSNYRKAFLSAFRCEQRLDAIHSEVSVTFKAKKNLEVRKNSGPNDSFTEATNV
Method in brief: (§2)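 Single-concentration screen at 10 μM in an outsourced profiling panel of 68 GPCRs, ion channels and transporters. Activity read out as percent inhibition of specific radioligand binding.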

[3] = organism: Rattus norvegicus; test: Inhibition of rat N-type calcium channel at 10 uM relative to control; method in brief: as §1
[4] = organism: Rattus norvegicus; test: Displacement of [3H]batrachotoxinin from sodium channel site 2 in Wistar rat brain membranes at 10 uM after 60 mins by scintillation counting method relative to control; type: cell membranes; details: Membrane; method in brief: as §1
[5] = biological target: Cytochrome P450 2D6 (Homo sapiens, UniProt P10635); test: Inhibition of CYP2D6 in human liver microsomes using dextromethorphan as substrate preincubated for 15 mins followed by NADPH addition measured after 8 mins by LC-MS/MS analysis; type: ADME
Chain of Cytochrome P450 2D6 (P10635 whole entry): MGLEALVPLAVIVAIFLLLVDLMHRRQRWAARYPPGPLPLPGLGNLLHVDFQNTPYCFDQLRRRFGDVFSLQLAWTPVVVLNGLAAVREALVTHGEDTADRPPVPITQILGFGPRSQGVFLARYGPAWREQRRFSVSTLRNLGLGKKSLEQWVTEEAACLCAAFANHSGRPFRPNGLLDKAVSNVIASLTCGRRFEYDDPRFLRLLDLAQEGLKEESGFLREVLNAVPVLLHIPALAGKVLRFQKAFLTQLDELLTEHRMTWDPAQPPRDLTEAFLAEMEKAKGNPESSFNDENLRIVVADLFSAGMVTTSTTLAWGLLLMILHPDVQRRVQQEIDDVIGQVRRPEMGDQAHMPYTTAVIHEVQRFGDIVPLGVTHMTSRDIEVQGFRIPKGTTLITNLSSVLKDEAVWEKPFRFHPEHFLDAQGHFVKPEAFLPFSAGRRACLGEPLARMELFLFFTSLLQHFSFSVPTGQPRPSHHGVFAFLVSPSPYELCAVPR

[6] = biological target: B2 bradykinin receptor (Homo sapiens) (UniProt P30411); test: Displacement of [3H] bradykinin from recombinant human bradykinin B2 receptor expressed in rat Chem1 cell membranes at 10 uM measured after 60 mins by scintillation counting method relative to control; method in brief: as §2
[7] = biological target: Endothelin-1 receptor (Homo sapiens) (UniProt P25101); test: Displacement of [125I] endothelin-1 from recombinant human ETA receptor expressed in CHOK1 cell membranes at 10 uM after 120 mins by scintillation counting method relative to control; method in brief: as §2
[8] = organism: Rattus norvegicus; test: Time at which total brain concentration stays above in vitro mGlu7 EC50 in rat; type: ADME, organism-based; details: in vivo
[9] = organism: Rattus norvegicus; test: Displacement of [35S] ATP-alphaS from Wistar rat brain P2Y receptor at 10 uM measured after 60 mins by scintillation counting method relative to control; method in brief: as §2
[10] = biological target: Sodium-dependent dopamine transporter (Homo sapiens) (UniProt Q01959); test: Displacement of [125I] RTI-55 from full length human recombinant DAT expressed in CHO cell membranes at 10 uM after 180 mins by scintillation counting method relative to control; method in brief: as §2
[11] = biological target: Metabotropic glutamate receptor 5 (Rattus norvegicus, UniProt P31424); test: Negative allosteric modulation of rat mGlu5 receptor expressed in HEK cells assessed as decrease in glutamate-induced thallium flux incubated for 142 secs followed by glutamate addition measured after 120 secs by Fluo4-AM dye based fluorescence assay; type: functional, cell-based
[12] = biological target: Estrogen receptor (Homo sapiens) (UniProt P03372); test: Displacement of [3H] estradiol from full length human recombinant ERalpha receptor expressed in Sf9 insect cells at 10 uM after 120 mins by scintillation counting method relative to control
Chain of Estrogen receptor (Homo sapiens) (P03372 whole entry): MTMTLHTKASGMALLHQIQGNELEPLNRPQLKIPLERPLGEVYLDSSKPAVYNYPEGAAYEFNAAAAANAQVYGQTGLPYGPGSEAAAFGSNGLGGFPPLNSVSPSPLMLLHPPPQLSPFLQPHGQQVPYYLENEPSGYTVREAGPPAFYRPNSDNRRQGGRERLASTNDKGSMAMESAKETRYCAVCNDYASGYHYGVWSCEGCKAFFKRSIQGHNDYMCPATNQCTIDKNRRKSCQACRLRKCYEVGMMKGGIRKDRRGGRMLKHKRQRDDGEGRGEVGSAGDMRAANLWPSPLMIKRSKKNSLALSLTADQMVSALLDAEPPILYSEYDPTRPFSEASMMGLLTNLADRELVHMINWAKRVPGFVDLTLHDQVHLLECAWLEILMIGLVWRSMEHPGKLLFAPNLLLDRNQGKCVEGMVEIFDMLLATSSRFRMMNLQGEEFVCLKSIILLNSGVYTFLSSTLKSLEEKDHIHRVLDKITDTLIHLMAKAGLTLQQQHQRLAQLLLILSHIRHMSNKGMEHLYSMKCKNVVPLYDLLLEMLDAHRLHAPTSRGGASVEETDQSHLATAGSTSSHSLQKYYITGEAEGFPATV

[13] = system: Mus musculus; test: Antipsychotic activity in wild-type contextual fear conditioning C57/B6 mouse model assessed as pro-cognitive effects on associative learning by measuring freezing at 50 mg/kg, ip treated 15 mins prior to training measured during 3 mins testing period (reference value: 65.5 +/- […])
[14] = biological target: B1 bradykinin receptor (Homo sapiens) (UniProt P46663); test: Displacement of [3H]kallidin (des-Arg10, Leu9) from recombinant human bradykinin B1 receptor expressed in CHOK1 cell membranes at 10 uM measured after 60 mins by scintillation counting method relative to control; method in brief: as §1
[15] = organism: Rattus norvegicus; test: Displacement of [125I] triiodothyronine from thyroid hormone receptor in Sprague-Dawley rat liver membranes at 10 uM after 18 hrs by scintillation counting method relative to control; type: cell membranes; details: Membrane; method in brief: as §2
[16] = biological target: Cannabinoid receptor 1 (Homo sapiens) (UniProt P21554); test: Displacement of [3H] SR141716A from recombinant human CB1 receptor expressed in rat Chem1 cell membranes at 10 uM measured after 90 mins by scintillation counting method relative to control; method in brief: as §2
Chain of Cannabinoid receptor 1 (Homo sapiens) (P21554 whole entry): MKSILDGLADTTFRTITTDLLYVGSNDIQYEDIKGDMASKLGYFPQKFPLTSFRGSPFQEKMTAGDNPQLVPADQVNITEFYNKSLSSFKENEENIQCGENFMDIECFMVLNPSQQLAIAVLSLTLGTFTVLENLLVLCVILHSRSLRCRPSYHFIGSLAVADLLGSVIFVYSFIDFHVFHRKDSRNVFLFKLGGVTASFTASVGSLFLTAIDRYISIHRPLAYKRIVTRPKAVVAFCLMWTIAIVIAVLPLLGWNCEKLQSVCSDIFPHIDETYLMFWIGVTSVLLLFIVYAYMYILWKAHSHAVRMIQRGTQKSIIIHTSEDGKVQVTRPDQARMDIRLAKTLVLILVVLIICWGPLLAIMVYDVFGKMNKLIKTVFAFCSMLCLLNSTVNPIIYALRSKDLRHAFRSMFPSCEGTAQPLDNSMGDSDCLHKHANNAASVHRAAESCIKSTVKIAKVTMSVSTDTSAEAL

[17] = biological target: L-type calcium channel, dihydropyridine site (Rattus norvegicus, UniProt P22002+P27732+Q02485); test: Inhibition of rat L-type calcium channel dihydropyridine site at 10 uM relative to control; type: protein assay
[18] = biological target: Kappa-type opioid receptor (Homo sapiens) (UniProt P41145); test: Displacement of [3H] diprenorphine from recombinant human kappa opioid receptor expressed in HEK293 cell membranes at 10 uM after 60 mins by scintillation counting method relative to control; method in brief: as §2
Chain of Kappa-type opioid receptor (Homo sapiens) (P41145 whole entry): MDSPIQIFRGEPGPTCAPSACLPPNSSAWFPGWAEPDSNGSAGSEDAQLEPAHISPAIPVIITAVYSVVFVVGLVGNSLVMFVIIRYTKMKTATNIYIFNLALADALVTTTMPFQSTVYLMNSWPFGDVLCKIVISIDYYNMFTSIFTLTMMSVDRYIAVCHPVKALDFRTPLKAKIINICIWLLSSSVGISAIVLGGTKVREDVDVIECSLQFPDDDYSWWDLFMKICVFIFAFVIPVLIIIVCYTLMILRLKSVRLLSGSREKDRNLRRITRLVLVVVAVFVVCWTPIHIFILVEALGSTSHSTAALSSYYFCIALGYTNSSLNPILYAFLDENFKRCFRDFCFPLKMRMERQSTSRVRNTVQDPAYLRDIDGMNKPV

[19] = system: Rattus norvegicus; test: Antipsychotic activity in rat assessed as inhibition of amphetamine-induced hyperlocomotion at 30 mg/kg, ip; type: functional, organism-based
Method in brief: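 Rats given 30 mg/kg IP in 10% Tween 80/H2O, challenged with amphetamine 0.75 mg/kg s.c.; locomotor activity measured.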

[20] = biological target: Sigma non-opioid intracellular receptor 1 (Homo sapiens) (UniProt Q99720); test: Displacement of [3H] haloperidol from sigma1 receptor in human Jurkat cells at 10 uM after 4 hrs by scintillation counting method relative to control; type: cell-based; method in brief: as §2
Chain of Sigma non-opioid intracellular receptor 1 (Homo sapiens) (Q99720 whole entry): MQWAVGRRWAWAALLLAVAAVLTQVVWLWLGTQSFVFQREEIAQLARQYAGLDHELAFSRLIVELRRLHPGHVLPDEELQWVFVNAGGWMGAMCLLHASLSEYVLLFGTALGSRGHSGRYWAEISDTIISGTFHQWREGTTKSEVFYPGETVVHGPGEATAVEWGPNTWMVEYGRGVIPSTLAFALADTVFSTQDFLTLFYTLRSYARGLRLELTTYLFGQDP

[21] = biological target: Muscarinic acetylcholine receptor M2 (Homo sapiens) (UniProt P08172); test: Displacement of [3H] N-methylscopolamine from recombinant human M2 receptor expressed in CHOK1 cell membranes at 10 uM after 120 mins by scintillation counting method relative to control; method in brief: as §2
[22] = biological target: Acetylcholine receptor subunit alpha (Homo sapiens) (UniProt P02708); test: Displacement of [125I] alpha-Bungarotoxin from alpha1 nAChR in human rhabdomyosarcoma cell membranes at 10 uM after 120 mins by scintillation counting method relative to control; method in brief: as §2
Chain of Acetylcholine receptor subunit alpha (Homo sapiens) (P02708 whole entry): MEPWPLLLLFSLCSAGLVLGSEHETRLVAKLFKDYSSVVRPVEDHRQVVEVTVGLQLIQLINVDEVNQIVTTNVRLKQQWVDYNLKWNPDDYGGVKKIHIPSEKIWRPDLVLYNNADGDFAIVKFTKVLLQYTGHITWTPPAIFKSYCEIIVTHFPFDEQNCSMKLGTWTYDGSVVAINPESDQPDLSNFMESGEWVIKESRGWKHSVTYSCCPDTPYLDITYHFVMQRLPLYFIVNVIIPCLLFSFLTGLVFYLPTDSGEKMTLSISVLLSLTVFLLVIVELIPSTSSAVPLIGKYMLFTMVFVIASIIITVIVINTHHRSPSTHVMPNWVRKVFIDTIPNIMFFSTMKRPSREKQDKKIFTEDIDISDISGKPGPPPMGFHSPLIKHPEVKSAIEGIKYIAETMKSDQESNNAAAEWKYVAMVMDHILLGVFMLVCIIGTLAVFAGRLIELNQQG

[23] = biological target: Androgen receptor (Homo sapiens) (UniProt P10275); test: Displacement of [3H] methyltrienolone from androgen receptor in human LNCAP cells at 10 uM after 20 hrs by scintillation counting method relative to control; type: cell-based
[24] = biological target: Beta-1 adrenergic receptor (Homo sapiens) (UniProt P08588); test: Displacement of [125I] cyanopindolol from full length human recombinant beta1 receptor expressed in CHOK1 cell membranes at 10 uM after 120 mins by scintillation counting method relative to control; method in brief: as §2
Chain of Beta-1 adrenergic receptor (Homo sapiens) (P08588 whole entry, looked up): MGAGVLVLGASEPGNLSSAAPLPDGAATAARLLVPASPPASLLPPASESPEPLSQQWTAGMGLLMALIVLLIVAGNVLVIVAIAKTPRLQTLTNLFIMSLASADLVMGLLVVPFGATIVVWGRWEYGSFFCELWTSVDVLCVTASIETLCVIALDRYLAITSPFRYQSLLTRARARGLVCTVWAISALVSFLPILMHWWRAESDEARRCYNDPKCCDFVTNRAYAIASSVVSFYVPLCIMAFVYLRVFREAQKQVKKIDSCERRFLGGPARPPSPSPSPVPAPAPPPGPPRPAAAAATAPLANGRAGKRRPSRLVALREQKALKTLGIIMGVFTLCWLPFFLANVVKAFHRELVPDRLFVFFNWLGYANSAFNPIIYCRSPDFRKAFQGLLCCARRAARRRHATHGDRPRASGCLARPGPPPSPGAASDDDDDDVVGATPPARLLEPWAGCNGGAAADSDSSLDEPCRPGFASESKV

[25] = biological target: Melatonin receptor type 1A (Homo sapiens) (UniProt P48039); test: Inhibition of human MT1 receptor at 10 uM relative to control; method in brief: as §1
[26] = biological target: Adenosine receptor A1 (Homo sapiens) (UniProt P30542); test: Displacement of [3H] DPCPX from full length human recombinant A1 receptor expressed in CHOK1 cell membranes at 10 uM after 90 mins by scintillation counting method relative to control; method in brief: as §2
[27] = biological target: Glucocorticoid receptor (Homo sapiens) (UniProt P04150); test: Displacement of [3H] dexamethasone from full length human recombinant glucocorticoid receptor expressed in insect cells at 10 uM after 24 hrs by scintillation counting method relative to control; method in brief: as §2
Chain of Glucocorticoid receptor (Homo sapiens) (P04150 whole entry): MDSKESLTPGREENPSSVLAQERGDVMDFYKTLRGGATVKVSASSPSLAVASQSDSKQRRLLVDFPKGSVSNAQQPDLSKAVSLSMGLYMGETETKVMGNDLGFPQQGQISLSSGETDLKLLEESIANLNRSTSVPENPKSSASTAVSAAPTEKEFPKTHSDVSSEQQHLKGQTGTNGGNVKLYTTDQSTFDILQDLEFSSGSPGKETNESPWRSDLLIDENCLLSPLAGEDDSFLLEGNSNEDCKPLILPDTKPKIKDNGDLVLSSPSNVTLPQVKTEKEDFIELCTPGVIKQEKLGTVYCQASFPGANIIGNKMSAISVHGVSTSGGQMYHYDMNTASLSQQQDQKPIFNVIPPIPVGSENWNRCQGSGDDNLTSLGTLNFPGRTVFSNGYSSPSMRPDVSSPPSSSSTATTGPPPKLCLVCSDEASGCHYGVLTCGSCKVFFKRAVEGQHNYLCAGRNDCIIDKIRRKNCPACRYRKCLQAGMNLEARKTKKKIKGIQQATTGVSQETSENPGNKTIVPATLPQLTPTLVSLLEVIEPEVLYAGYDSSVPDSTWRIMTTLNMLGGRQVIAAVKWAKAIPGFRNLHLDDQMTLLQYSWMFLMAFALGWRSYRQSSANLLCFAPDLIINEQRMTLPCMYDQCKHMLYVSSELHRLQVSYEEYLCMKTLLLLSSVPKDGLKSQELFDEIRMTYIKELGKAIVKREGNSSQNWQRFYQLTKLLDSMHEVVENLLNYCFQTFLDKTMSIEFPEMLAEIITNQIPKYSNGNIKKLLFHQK

[28] = biological target: 5-hydroxytryptamine receptor 2B (Homo sapiens) (UniProt P41595); test: Displacement of [3H] LSD from full length human recombinant 5-HT2B receptor expressed in CHOK1 cell membranes at 10 uM after 60 mins by scintillation counting method relative to control; method in brief: as §2
Chain of 5-hydroxytryptamine receptor 2B (Homo sapiens) (P41595 whole entry): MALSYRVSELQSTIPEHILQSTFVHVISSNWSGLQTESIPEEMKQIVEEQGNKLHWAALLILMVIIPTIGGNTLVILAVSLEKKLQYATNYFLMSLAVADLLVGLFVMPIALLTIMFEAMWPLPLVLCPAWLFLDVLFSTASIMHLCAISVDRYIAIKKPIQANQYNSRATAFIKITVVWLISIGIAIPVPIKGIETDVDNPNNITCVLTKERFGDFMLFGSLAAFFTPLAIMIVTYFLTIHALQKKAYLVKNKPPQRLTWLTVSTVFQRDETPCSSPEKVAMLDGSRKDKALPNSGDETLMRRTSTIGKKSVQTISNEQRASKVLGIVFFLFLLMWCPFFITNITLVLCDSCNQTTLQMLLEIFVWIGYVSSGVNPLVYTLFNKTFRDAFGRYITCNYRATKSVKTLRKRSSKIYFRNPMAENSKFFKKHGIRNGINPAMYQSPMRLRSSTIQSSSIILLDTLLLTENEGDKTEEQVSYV

COc1ccc(-c2c(C)nn3c(C(F)(F)F)cc(C)nc23)c(F)c1F
< 50%: inhibition [1] | inhibition [2] | inhibition [3] | inhibition [4] | inhibition [6] | inhibition [7] | inhibition [9] | inhibition [10] | inhibition [12] | inhibition [14] | inhibition [15] | inhibition [16] | inhibition at 10 µM [17] | inhibition [18] | inhibition [20] | inhibition [21] | inhibition [22] | inhibition [23] | inhibition [24] | inhibition [25] | inhibition [26] | inhibition [27] | inhibition [28]
> 10 µM: IC50 [11]
inactive: inhibition [19]
2 h: Time [8]
> 30 µM: IC50 [5]
76.8%: Activity [13]
